Laboratory results published in ChEMBL document CHEMBL2177103, “Discovery of diverse human dihydroorotate dehydrogenase inhibitors as immunosuppressive agents by structure-based virtual screening” (J Med Chem, 2012).

How the values were obtained:
[1] = target: T1, Dihydroorotate dehydrogenase (Plasmodium falciparum) (UniProt Q54A96); experiment: Inhibition of Plasmodium falciparum DHODH expressed in Escherichia coli BL21 (DE3) using L-dihydroorotate as substrate at 10 uM after 10 mins by DCIP dye reduction assay
T1 sequence (whole entry): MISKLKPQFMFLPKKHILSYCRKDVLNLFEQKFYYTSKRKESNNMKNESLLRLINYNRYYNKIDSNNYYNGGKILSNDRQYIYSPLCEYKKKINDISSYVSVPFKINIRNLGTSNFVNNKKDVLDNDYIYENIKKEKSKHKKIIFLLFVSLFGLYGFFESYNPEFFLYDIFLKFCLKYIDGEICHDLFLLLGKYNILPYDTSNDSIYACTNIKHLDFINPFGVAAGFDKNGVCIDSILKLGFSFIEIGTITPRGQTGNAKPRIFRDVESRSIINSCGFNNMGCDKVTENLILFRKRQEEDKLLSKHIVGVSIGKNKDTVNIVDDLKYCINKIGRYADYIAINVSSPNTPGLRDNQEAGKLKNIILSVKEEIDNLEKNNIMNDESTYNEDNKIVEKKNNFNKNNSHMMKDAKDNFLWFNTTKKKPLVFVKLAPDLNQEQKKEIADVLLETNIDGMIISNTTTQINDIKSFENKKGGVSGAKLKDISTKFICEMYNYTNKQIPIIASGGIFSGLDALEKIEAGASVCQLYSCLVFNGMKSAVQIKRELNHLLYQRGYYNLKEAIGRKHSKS
Procedure, shortened: (§1)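 DCIP reduction read as absorbance decrease at 600 nm over 5 min. Enzyme preincubated 10 min with compound (DMSO stock diluted in assay buffer); reaction started with dihydroorotate, 500 μM final.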

[2] = target: Dihydroorotate dehydrogenase (quinone), mitochondrial (Homo sapiens, UniProt Q02127); experiment: Inhibition of human DHODH expressed in Escherichia coli BL21(DE3) using L-dihydroorotate as substrate after 10 mins by DCIP dye reduction assay
Jurkat [3] = experiment: Cytotoxicity against human Jurkat cells after 4 days by MTT assay; type: cell-based; settings: 96 h
[4] = Immunosuppressive activity in mouse T cells assessed as inhibition of two way mixed lymphocyte reaction after 4 days by MTT assay; type: functional, cell-based; settings: T-cell, 96 h
[5] = Immunosuppressive activity in ICR mouse B cells assessed as inhibition of LPS-stimulated cell proliferation after 72 hrs by MTT assay; type: functional, cell-based
[6] = target: T2, Dihydroorotate dehydrogenase (Plasmodium falciparum, UniProt Q54A96); experiment: Inhibition of Plasmodium falciparum DHODH expressed in Escherichia coli BL21 (DE3) using L-dihydroorotate as substrate after 10 mins by DCIP dye reduction assay; procedure, shortened: as §1
T2 sequence (Q54A96 whole entry): T1 sequence (whole entry)

Jurkat [7] = experiment: Selectivity ratio of IC50 for human Jurkat cells to IC50 for ICR mouse B cells
T-cell = experiment: Selectivity ratio of IC50 for mouse T cells to IC50 for ICR mouse B cells; type: functional

Sequence of Dihydroorotate dehydrogenase (quinone), mitochondrial (Q02127 whole entry): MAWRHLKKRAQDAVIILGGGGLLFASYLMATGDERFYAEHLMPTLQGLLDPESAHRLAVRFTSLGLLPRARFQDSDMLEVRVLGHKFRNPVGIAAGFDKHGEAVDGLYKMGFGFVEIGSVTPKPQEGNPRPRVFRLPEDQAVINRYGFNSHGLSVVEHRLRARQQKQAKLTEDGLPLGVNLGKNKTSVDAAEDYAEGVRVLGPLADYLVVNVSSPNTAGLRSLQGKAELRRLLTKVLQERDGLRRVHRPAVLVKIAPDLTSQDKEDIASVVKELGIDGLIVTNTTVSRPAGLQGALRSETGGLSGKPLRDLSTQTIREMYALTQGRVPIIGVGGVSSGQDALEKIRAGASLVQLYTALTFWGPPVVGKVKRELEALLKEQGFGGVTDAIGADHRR

inhibition [1]	IC50 [2]	IC50 [6]	SMILES	IC50 (Jurkat [3])	IC50 [4]	IC50 [5]	Ratio IC50 (Jurkat [7])	Ratio IC50 (T-cell)
< 20%	15.6 µM		O=C(O)c1ccc(/C=N/c2cccc3ccccc23)cc1					
< 20%	0.78 µM		Oc1ccc(/C=N/c2cccc3ccccc23)c(O)c1	26.3 µM	23.6 µM	11.3 µM		
< 20%	3.3 µM		Brc1ccc(-c2csc(N/N=C/c3ccccc3)n2)cc1	1.07 µM	> 100 µM	> 100 µM		
< 20%	13 µM		O=C(/C=C/c1ccc(F)cc1)Nc1ccccn1					
< 20%	16.1 µM		Cc1ccccc1C(=O)Nc1cc(Cl)c(O)c(Cl)c1					
	1.83 µM	4.67 µM	O=C(Nc1nc2ccccc2s1)c1ccc(Cl)cc1Cl	> 100 µM	58.5 µM	19.9 µM		
< 20%	0.11 µM		O=Cc1ccccc1/C=N/Nc1nc(-c2ccccc2)cs1	> 100 µM	12.4 µM	14 µM		
	0.34 µM	1.93 µM	O=C(Nc1nc2ccccc2s1)c1cccc(C(Cl)(Cl)Cl)c1	43.5 µM	25.4 µM	8.74 µM		
< 20%	17.8 µM		Cc1ccc(C)c(/N=C/c2cccc(O)c2O)c1					
			C/C=C/C[C@@H](C)[C@@H](O)[C@H]1C(=O)N[C@@H](CC)C(=O)N(C)CC(=O)N(C)[C@@H](CC(C)C)C(=O)N[C@@H](C(C)C)C(=O)N(C)[C@@H](CC(C)C)C(=O)N[C@@H](C)C(=O)N[C@H](C)C(=O)N(C)[C@@H](CC(C)C)C(=O)N(C)[C@@H](CC(C)C)C(=O)N(C)[C@@H](C(C)C)C(=O)N1C [CYCLOSPORINE]	> 10 µM				
< 20%	18.3 µM		c1ccc2c(c1)Nc1nc3ccccc3nc1O2					
			C/C(O)=C(\C#N)C(=O)Nc1ccc(C(F)(F)F)cc1 [TERIFLUNOMIDE]	26.7 µM	48 µM	4.07 µM		
< 20%	3.96 µM		Oc1ccc(/N=C/c2ccc3ccccc3c2)cc1	45.7 µM	9.45 µM	9.93 µM		
< 20%	6.06 µM		O=C(/C=C/c1ccc(O)c(C(=O)O)c1)c1ccc(Cl)cc1	45.7 µM	30.2 µM	1.78 µM	26	17
< 20%	2.74 µM		CC1=NN(c2ccccc2)C(=O)/C1=C/c1ccc(-c2cccc(C(=O)O)c2)o1	> 100 µM	73.5 µM	> 100 µM		
	0.93 µM	0.76 µM	CC(=O)c1sc(Nc2ccc(C)c(Cl)c2)nc1C	5.39 µM	9.58 µM	4.65 µM		
	12.4 µM	9.48 µM	O=c1cc(-c2ccc(O)c(O)c2)oc2ccccc12					
< 20%	1.27 µM		COC(=O)c1ccc(Nc2nc(-c3ccc(Cl)cc3)c(C)s2)cc1	15.7 µM	13.3 µM	13 µM		
< 20%	0.55 µM		CCc1cccc(NC(=O)/C=C/c2ccc(Cl)c(Cl)c2)c1	30.1 µM	8.38 µM	11.2 µM		
< 20%	6.83 µM		COc1cccc(C(=O)Nc2nc3ccccc3s2)c1	> 100 µM	> 100 µM	16.1 µM		
